Assay results from publication PMC9007039 (Journal of medicinal chemistry, 2021).

Molecular target: GPC3 (Homo sapiens, UniProt P51654)
Format: cell-based
Conditions: Hep3B cells, 5 µM peptide, confocal microscopy
How it was run: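 Hep3B cells were seeded at ~70% confluence in EMEM with 10% FBS and no antibiotics. They were transfected with 5 nmol of each of three GPC3 siRNAs or a negative-control siRNA using a lipofection reagent. Knockdown was confirmed by anti-GPC3 Western blot with GAPDH as loading control. Cells were methanol-fixed and stained with 5 µM IRDye800-labelled peptide for 5 min at RT, plus anti-GPC3 and AF488 secondary. Intensities were quantified from confocal images.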

Chain of GPC3 (P51654 25-580): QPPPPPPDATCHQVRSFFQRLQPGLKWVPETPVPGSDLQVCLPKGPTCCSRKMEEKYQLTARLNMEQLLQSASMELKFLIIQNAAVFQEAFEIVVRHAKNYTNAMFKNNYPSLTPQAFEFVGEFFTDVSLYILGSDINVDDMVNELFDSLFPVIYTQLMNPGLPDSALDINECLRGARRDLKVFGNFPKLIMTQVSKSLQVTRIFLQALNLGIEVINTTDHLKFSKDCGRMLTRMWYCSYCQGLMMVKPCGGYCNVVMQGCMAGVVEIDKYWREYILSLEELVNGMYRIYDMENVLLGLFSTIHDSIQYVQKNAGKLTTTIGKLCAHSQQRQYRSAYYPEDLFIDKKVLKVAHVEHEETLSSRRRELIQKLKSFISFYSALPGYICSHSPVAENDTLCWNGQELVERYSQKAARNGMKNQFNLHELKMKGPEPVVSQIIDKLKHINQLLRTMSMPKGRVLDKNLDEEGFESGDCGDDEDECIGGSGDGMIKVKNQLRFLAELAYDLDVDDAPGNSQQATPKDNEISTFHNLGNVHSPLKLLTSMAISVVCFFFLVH

Sequence: FEAEHNLALQTL [FEA*-IRDye800]
- difference in fluorescence intensity siCL versus siGPC3 cells, all 3 siRNAs: non-significant difference
